Measured values reported in publication PMC7437931 (Journal of medicinal chemistry, 2020).
*1 amine or outer side, *2 acyl side, *3 side chain or, on linkers, in order; H or OH if unused. Where a SMILES comes first, the peptide text is derived from it. Bridges are numbered along the chain shown (N, C = ends). Triazole bridges read from a SMILES are 1,4-linked. [ ]: non-standard residue; d: D form. The star is where a group is joined. RhodamineB = CCN(CC)c1ccc2c(-c3ccccc3C(=O)*)c3ccc(=[N+](CC)CC)cc-3oc2c1; Lys(N3) = [N-]=[N+]=NCCCC[C@H](N)C(=O)O; NMeGABA = CN(CCCC(=O)[*:2])[*:1]; Pra = C#CC[C@H](N)C(=O)O

Columns and labels:
[1] = system: Fluo-N5 (N-terminal scrambled epitope); test: FRET binding assay with partially scrambled epitope N5; conditions: 100 nM Fluo-epitope variation
Outline: (§1)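 Fluorescein-labelled epitope held at 100 nM final and mixed with a concentration series of rhodamine-tagged cyclic peptide. Mixtures were incubated 30 min, then FRET intensity was read on a microplate reader. Each point used individually prepared triplicate samples.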

[2] = system: Fluo-M5 (middle segment scrambled epitope); test: FRET binding assay with partially scrambled epitope M5; conditions: 100 nM Fluo-epitope variation
Outline: as §1

[3] = biological target: D570-A583 epitope of proMMP2 (Fluo-epitope) (Homo sapiens, UniProt P08253); test: FRET binding assay; conditions: 100 nM Fluo-epitope, varying Rhod-peptide
Outline: as §1

[4] = system: Fluo-C5 (C-terminal scrambled epitope); test: FRET binding assay with partially scrambled epitope C5; conditions: 100 nM Fluo-epitope variation
Outline: as §1

[5] = biological target: Fluo-epitope (fluorescein-labeled D570-A583 epitope of proMMP2) (human); test: FRET or BRET

| Compound | binding to scrambled epitope N5 (FRET) [1] | binding to scrambled epitope M5 (FRET) [2] | binding affinity to the epitope (FRET) [3] | binding to scrambled epitope C5 (FRET) [4] | Kd [5] [nM] |
| --- | --- | --- | --- | --- | --- |
| CCN(CC)c1ccc2c(-c3ccccc3C(=O)N(C)CCCC(=O)N[C@H]3Cc4cn(nn4)CCCC[C@@H](C(N)=O)NC(=O)[C@H](Cc4ccc(O)cc4)NC(=O)[C@@H]4CCCN4C(=O)[C@H](Cc4c[nH]cn4)NC(=O)[C@@H]4CCCN4C(=O)[C@H](Cc4c[nH]c5ccccc45)NC3=O)c3ccc(=[N+](CC)CC)cc-3oc2c1 [Rhod-cy(WPHPY)] (RhodamineB-[NMeGABA][Pra]WPHPY[Lys(N3)]-NH2; triazole 2-8; N-terminus assumed) | retained the binding affinity | retained the binding affinity | highest binding affinity | not able to bind | – |
| cy(WPHPY) (peptide) | – | – | – | – | 1 |
